# Screening results (PubChem)
# LMPTP inh = LMPTP phosphatase inhibitors, primary screen, biochemical, fluorescence intensity, uHTS | recombinant LMPTP-A, OMFP fluorogenic substrate | hit rate 0.22% among 360,000 | Low molecular weight phosphotyrosine protein phosphatase (Homo sapiens), P24666 | inhibition, % at 20 µM;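 active means compounds that cut the enzyme signal by at least half of the control window in the single-dose screen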;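 further: plate controls were DMSO wells with enzyme plus substrate for no effect and substrate without enzyme for full effect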
#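 Assay system: LMPTP-A, protein tyrosine phosphatase of low molecular weight / Medium: pH 6.0 Bis-Tris buffer with DTT and Triton X-100 / Schedule: 50 min enzyme reaction at room temperature, protected from light / Measured by: endpoint fluorescence intensity from OMFP dephosphorylation / Read-out basis: % inhibition relative to no-enzyme and uninhibited control wells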
# HKDC1 inhibitor = HKDC1 hexokinase inhibitors, primary screen, biochemical, fluorescence, uHTS | Q2TB90 | recombinant HKDC1, G6PDH/diaphorase resazurin coupled fluorescence | inhibition, % at 20 µM | hit rate 0.16% among 340,000;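 active means inhibition above about 35% when tested at 20 µM, limit read from the data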;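 further: plate controls were DMSO wells with enzyme for no effect and DMSO wells lacking enzyme for full effect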
#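 Test system: Recombinant HKDC1 (HK5) hexokinase enzyme, produced in-house | Input: HKDC1 at 5 µg/mL | Buffer or medium: Tris pH 8.0 buffer with MgCl2, Tween-20, BSA, BME | Schedule: 90 min reaction incubation at room temperature, dark | Technique: Resazurin-to-resorufin fluorescence via G6PDH and diaphorase coupling, 525/613 nm | Controls: DMSO wells with and without enzyme mix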
# DNMT1 block = human DNMT1 methyltransferase inhibitors, primary screen, biochemical, molecular beacon, fluorescence, HinP1I cleavage, uHTS; inhibition (reported as % activation of signal), % at 10 µM; hit rate 0.83% among 360,000; AID 588458, 2011; DNA (cytosine-5)-methyltransferase 1 (Homo sapiens), P26358; in the data active means inhibition above about 50%
# SUMO1 PPI mod = modulators of SUMO1 protein-protein interactions, primary screen, biochemical, uHTS. hit rate 0.33% among 360,000. SUMO1 binding to a labelled peptide, TR-FRET, 1 h. Small ubiquitin-related modifier 1 (Homo sapiens), P63165. AID 602429, 2012. inhibition, % at 20 µM; in the data active means inhibition above about 37%
# Scp-1 inhibitor = Scp-1 phosphatase inhibitors, primary screen, biochemical, colorimetric, uHTS; Carboxy-terminal domain RNA polymerase II polypeptide A small phosphatase 1 (Homo …; Recombinant Scp1, phosphopeptide, malachite green phosphate absorbance; inhibition, % at 20 µM; hit rate 0.88% among 340,000;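 active means inhibition above about 50% at 20 µM, limit read from the data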;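 further: plate controls were DMSO wells with enzyme for no effect and wells lacking enzyme for full effect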
#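 Test system: SCP-1 phosphatase catalytic domain, residues 76-261 | Compound dosing: One concentration, 20 µM, with 1.0% DMSO | Schedule: 45 min room-temperature reaction, 5 min colour, 30 min stabiliser | Detection: Absorbance at 630 nm | Read-out basis: % inhibition of SCP-1 phosphate liberation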
# STEP block = STEP phosphatase inhibitors, primary screen, biochemical, fluorescence intensity, uHTS | Tyrosine-protein phosphatase non-receptor type 5 (Homo sapiens), P54829 | recombinant STEP, OMFP fluorogenic substrate | inhibition, % at 20 µM | hit rate 0.25% among 360,000 | AID 588621, 2011;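 active means inhibition at 20 µM, scaled per plate between control wells, above about 37%, limit read from the data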;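 further: 0% = DMSO with enzyme and substrate and 100% = substrate only without enzyme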
#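 Assay system: isolated STEP enzyme / Timing: 20 min at room temperature, dark / Doses: 20 µM, 1% DMSO / Technique: fluorescence intensity, excitation 480 nm, emission 540 nm / Reagent: fluorogenic phosphatase substrate OMFP at 25 µM final / Measure: percent inhibition scaled to no-enzyme and uninhibited-enzyme controls, plate-pattern corrected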
# Beacon interf DR = spectral interference with molecular beacon fluorescence, dose response, artefact control for DNMT1 inhibitor project, biochemical, fluorescent molecular beacon; AID 602382, 2012; shares compounds with DNMT1 block; IC50, µM; 200 tested, under 10 active; spectral interference counter-screen; call rule not given here
# DNMT1 inh conf = DNMT1 methyltransferase inhibitor retest, confirmation, biochemical, molecular beacon, fluorescence, single concentration. shares compounds with DNMT1 block. DNMT1 molecular beacon HinP1I cleavage. inhibition, % at 10 µM. hit rate 8% among 2,300. AID 602385, 2012;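 active means average inhibition of at least 30% in the single-concentration confirmation test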
# DNMT1 interf = counter-screen for DNMT1 inhibitors: spectral interference; shares compounds with DNMT1 block; DNMT1 molecular beacon spectral interference counterscreen, fluorescence 485/520; activation (fluorescence interference), % at 10 µM; hit rate 1% among 2,300;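 active means activation of at least 30% at 10 µM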;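 further: DNMT1 catalytic domain with a HinP1I cleavage step and a FAM/dabcyl DNA beacon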
# * hit, by the source's call; . = no result shown; ! = not active in a repeat. The list is not random: actives were taken first. Their share in the collection is about 1.8%.
SMILES,LMPTP inh,HKDC1 inhibitor,DNMT1 block,SUMO1 PPI mod,Scp-1 inhibitor,STEP block,DNMT1 inh conf,DNMT1 interf,others
O=C(Nc1ccc(N2CCCC2)cc1)c1ccc2ccccc2c1,7,-7,61*,1,-3,7,3,2,
O=C(COc1cccc(Br)c1)NN=C1c2ccccc2-c2ccccc21,2,17,54*,-5,-34,0,0,-5,
O=C(O)c1cccc(N/N=C/c2ccc(OC(F)(F)F)cc2)c1,1,2,1,-3,1,5,.,.,
CCN(C(=O)COC(=O)c1ccc(O)cc1)c1cccc2ccccc12,-1,-7,1,5,0,-2,.,.,
COc1cccc(S(=O)(=O)N(C)C[C@@H]2Oc3cc(Br)ccc3S(=O)(=O)N([C@@H](C)CO)C[C@@H]2C)c1,-3,.,83*,1,.,1,0,7,
CC1(C)CC[C@]2(C(=O)O)CC[C@]3(C)C(=CC[C@@H]4[C@@]5(C)CC[C@H](O)C(C)(C)[C@@H]5CC[C@]43C)[C@@H]2C1,-14,-6,29,5,-6,.,.,.,
COc1cccc(-c2cc(=O)c3cc(NC(=O)c4ccc(Cl)cc4)ccc3[nH]2)c1,-1,-1,65*,2,8,2,0,-1,
Cn1c(-c2cnn(-c3ccccc3)c2-n2cccc2)n[nH]c1=S,-3,-4,5,5,-6,3,.,.,
CCOc1ccc(C=NNc2ccc(S(=O)(=O)Nc3ccccc3C(=O)O)cc2[N+](=O)[O-])cc1,97*,20,85*,110*,45,36,102*,-8,Beacon interf DR=>99
O=C1C2C3C=CC(CC3)C2C(=O)N1c1nccs1 (stereo not drawn),0,-5,61*,2,7,4,-2,1,
N#Cc1ccccc1/C=N/Nc1nc(-c2ccccc2)c2cc(Br)ccc2n1,11,-1,73*,11,1,-7,-1,-4,
C=CCn1c(O)c(N=NC(=O)CNC(=O)/C=C/c2ccc(OC)cc2)c2ccccc21,1,5,-2,-30,0,-1,.,.,
O=C(Nc1ccc(N2CCCC2)cc1)c1cccc(F)c1,10,3,65*,0,3,4,2,4,
O=C(/C=C/c1ccco1)c1cccc([N+](=O)[O-])c1,14,6,62*,6,30,2,3,2,
O=C(Nc1sc2c(c1C(=O)O)CCC2)C(=O)N1CCOCC1,5,1,61*,5,43,11,6,2,
Cc1[nH][nH]c(=O)c1C(c1ccc(-c2ccccc2C(=O)O)o1)c1c(C)[nH][nH]c1=O,2,-2,75*,8,42,11,-2,-2,
O=C(N/N=C/c1cc(Cl)ccc1O)c1ccc(Br)cc1,72*,-29,81*,5,98*,91*,9,4,
O=C(N/N=C/C(Br)=C/c1ccccc1)c1ccncc1,0,3,-5,-28,-11,-2,.,.,
Cc1cc(OCC(=O)Nc2ccc(N3CCCC3)cc2)cc(C)c1Cl,4,-13,71*,11,-1,3,1,-7,
CCOc1ccccc1NC(=O)CCCNC(=O)c1ccc(Cl)cc1,0,-4,1,-2,-5,-2,.,.,
COc1ccccc1NS(=O)(=O)c1cc2c3c(c1)CCN3C(=O)CC2,0,1,84*,2,2,3,2,2,
O=C(COC(=O)c1cc(=O)c2ccccc2o1)NCc1ccc(Cl)cc1,-2,.,57*,3,.,-2,1,1,
O=C(Cc1nnc(NC(=O)Nc2ccc(Cl)cc2)s1)NCc1ccccc1,-1,0,48,1,0,0,1,4,
Cc1cc(-c2nc3c4c5c(sc4[nH]c(=O)n3n2)CCC5)c(C)o1,6,1,66*,16,58*,2,4,0,
CC(Sc1nc2ccc(Br)cc2[nH]1)C(=O)O (stereo not drawn),-1,-7,5,3,-6,1,.,.,
SMILES,LMPTP inh,HKDC1 inhibitor,DNMT1 block,SUMO1 PPI mod,Scp-1 inhibitor,STEP block,DNMT1 inh conf,DNMT1 interf,others
O=C(COc1ccccc1)NCC(=O)N/N=C/C=C/c1ccccc1,-2,-10,-1,0,-7,-5,.,.,
CCCNC(=O)N1C2=NC(C(=O)OC)=C(C(=O)OC)[C@@H]3N(Cc4ccccc4)c4ccccc4[C@]23C[C@H]1CO,-1,6,-2,-18,-4,-1,.,.,
Cn1c2ccccc2c(=O)c2c(=O)n(C3CCCCC3)c(-c3cccs3)nc21,7,-16,2,2,10,5,.,.,
COc1ccc(CN(C)C(=O)Cn2cnc3c(OCc4ccccc4)ncnc32)cc1OC,1,-5,2,-2,-5,0,.,.,
O=C1C(Cl)=C(N2CCCC2)C(=O)N1c1ccc(F)cc1,1,-2,72*,-37,1,12,3,3,
CCc1ccc(N2C(=O)C3CCCN3C2=S)cc1 (stereo not drawn),0,-5,1,2,-8,-3,.,.,
Cc1nsc(Nc2ccccc2)c1C#N,-1,-3,4,-2,-7,-1,.,.,
O=C(NCc1ccco1)c1ccc([N+](=O)[O-])o1,9,1,67*,-23,59*,-2,3,3,
C[C@H]1CN([C@@H](C)CO)C(=O)CCCn2cc(nn2)CO[C@@H]1CN(C)C(=O)NC1CCCCC1,-1,.,4,4,.,-2,.,.,
CCOc1ccc(N(CC(=O)Nc2ccc(C)cc2C)S(C)(=O)=O)cc1,-2,-3,71*,-3,0,-1,-2,0,
O=C1C2C3C=CC(C2C(=O)N1c1nccs1)C1C(=O)N(c2nccs2)C(=O)C31 (stereo not drawn),-2,1,3,3,5,1,.,.,
Cc1cccc(C)c1NC(=O)C1c2cccc[n+]2CC(=O)N1Cc1ccc2c(c1)OCO2 (stereo not drawn),-1,0,-9,0,5,2,.,.,
CCCCCC1NC(=O)NC1CCCCCC(=O)O (stereo not drawn),-2,-8,2,2,-2,-1,.,.,
